Reference: ChEMBL document CHEMBL4049392, “New azole derivatives showing antimicrobial effects and their mechanism of antifungal activity by molecular modeling studies” (Eur J Med Chem, 2017)

Experiments:
Candida albicans [1] = assay: Antibiofilm activity against Candida albicans SC5314 after 24 hrs by turbidity assay; type: functional
Method in brief: (§1)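 Biofilms were grown on Calgary device pegs from a 10^6 cfu/mL inoculum for 24 h at 37 °C. Pegs were rinsed in saline, then challenged with twofold dilutions for 24 h at 35 °C. Biofilm was recovered by 5 min sonication into RPMI 1640 with 2% glucose and incubated overnight. OD was read at 550 nm plus visual turbidity. MBEC was the lowest concentration preventing regrowth. MBIC was the minimum concentration preventing initial biofilm formation, judged by visual turbidity.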

Pichia kudriavzevii = assay: Anti-fungal activity against Candida krusei ATCC 6258 after 48 hrs by broth microdilution method; type: functional; conditions: ATCC 6258, 48 h
Method in brief: (§2)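 CLSI broth microdilution in RPMI 1640 (with glutamine, without bicarbonate) buffered to pH 7.0 with MOPS. Inoculum was prepared from 24 h Sabouraud dextrose agar subcultures, final 0.5 to 2.5 10^3 cfu/mL. Twofold dilutions were made from DMSO stocks. Incubated 35 °C for 48 h. MIC was the lowest concentration with no visible growth; for the fluconazole reference, MIC was taken at about 80% growth inhibition versus control.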

Candida parapsilosis = assay: Anti-fungal activity against Candida parapsilosis ATCC 90018 after 48 hrs by broth microdilution method; type: functional; conditions: Lodderomyces parapsilosis, ATCC 90018, 48 h; method in brief: as §2
Pseudomonas aeruginosa = assay: Antibacterial activity against Pseudomonas aeruginosa ATCC 27853 after 18 to 24 hrs by broth microdilution method; type: functional
Method in brief: (§3)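 CLSI broth microdilution in Mueller Hinton broth, with inoculum from 24 h Mueller Hinton agar subcultures, final about 5 10^5 cfu/mL. Compounds were dissolved in DMSO and tested as twofold dilutions in wells. Plates were incubated at 35 °C for 18–24 h. MIC was read as the lowest concentration completely inhibiting visible growth. Ciprofloxacin was the reference.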

Staphylococcus aureus = assay: Antibacterial activity against Staphylococcus aureus ATCC 29213 after 18 to 24 hrs by broth microdilution method; type: functional; method in brief: as §3
Candida albicans [2] = assay: Anti-fungal activity against Candida albicans ATCC 90028 after 48 hrs by broth microdilution method; type: functional; conditions: ATCC 90028, 48 h; method in brief: as §2
Enterococcus faecalis = assay: Antibacterial activity against Enterococcus faecalis ATCC 29212 after 18 to 24 hrs by broth microdilution method; type: functional; method in brief: as §3
Candida albicans [3] = assay: Antibiofilm activity against Candida albicans SC5314 after 24 hrs by spectrophotometric method; type: functional; method in brief: as §1
Escherichia coli = assay: Antibacterial activity against Escherichia coli ATCC 25922 after 18 to 24 hrs by broth microdilution method; type: functional; method in brief: as §3
[4] = Cytotoxicity against human U937 cells assessed as cell viability at 10 to 100 ug/ml after 48 hrs by MTT assay relative to control; type: cell-based, U-937; conditions: read-out: Activity
Method in brief: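 U937 human monocytic cells, 4 10^3 per well in RPMI-1640 with 10% FBS, L-glutamine, penicillin and streptomycin, at 37 °C and 5% CO2. Compounds in DMSO were added at five final concentrations for 48 h, in triplicate. MTT was added for 4 h, formazan was dissolved overnight in SDS/23% DMF, and OD was read at 570 nm. Results are % reduction in viable cells versus control.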

Nakaseomyces glabratus = assay: Anti-fungal activity against drug-resistant Candida glabrata after 48 hrs by broth microdilution method; type: functional
Method in brief: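 Clinical resistant C. glabrata isolate, stored frozen in glycerol and subcultured twice on Sabouraud dextrose agar. CLSI broth microdilution in RPMI 1640 (glutamine, no bicarbonate) buffered to pH 7.0 with MOPS. Inoculum from 24 h subcultures, final 0.5 to 2.5 x10^3 cfu/mL. DMSO-dissolved compounds in twofold dilutions, 35 C for 48 h. MIC is the lowest concentration giving complete visual growth inhibition; fluconazole reference read at about 80% inhibition.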

SMILES | MBIC (Candida albicans [1]) | MIC (Pichia kudriavzevii) | MIC (Candida parapsilosis) | MIC (Pseudomonas aeruginosa) | MIC (Staphylococcus aureus) | MIC (Candida albicans [2]) | MIC (Enterococcus faecalis) | MBEC (Candida albicans [3]) | MIC (Escherichia coli) | viability at 48 h [4] | MIC (Nakaseomyces glabratus)
Cl.O=C(OC(Cn1ccnc1)c1ccccc1)c1ccc(-c2ccccc2)cc1 (stereo not drawn) | 8 µg/mL | 8 µg/mL | 0.125 µg/mL | 256 µg/mL | 512 µg/mL | 0.125 µg/mL | 128 µg/mL | 1024 µg/mL | 512 µg/mL | 70 to 80% | 2 µg/mL
Cl.O=C(/C=C/c1ccccc1)OC(Cn1ccnc1)c1ccccc1 (stereo not drawn) | 8 µg/mL | 16 µg/mL | 1 µg/mL | 256 µg/mL | 8 µg/mL | 1 µg/mL | 64 µg/mL | 1024 µg/mL | 512 µg/mL | 70 to 80% | 8 µg/mL
CCCC(=O)OC(Cn1ccnc1)c1ccc(Cl)cc1.Cl (stereo not drawn) | >32 µg/mL | 4 µg/mL | 1 µg/mL | 256 µg/mL | 64 µg/mL | 0.5 µg/mL | 256 µg/mL | 1024 µg/mL | 512 µg/mL | 70 to 80% | 16 µg/mL
